hERG rescue: hERG (human) protection from proarrhythmic block | AID 1511 | CHO-hERG, FluxOR thallium flux, dofetilide IC70 present | actives 0.51% (n = 310,000) | Q12809 | activation (rescue from dofetilide block), less the hit threshold, % at 10 µM;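 active = activation above the mean of controls blocked by dofetilide plus 5 SD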;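 also: thallium influx through hERG after potassium depolarization seen as dye fluorescence rise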
KCNQ1 act: potentiators or activators of human KCNQ1 potassium channel; CHO-K1 KCNQ1, thallium flux FluxOR fluorescence; hits give high values; AID 2648; B-score at 10 µM; actives 0.35% (n = 310,000); P51787;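 active = fluorescence ratio B-score, a plate-corrected score, at least three library SD, with initial intensity B-score within 5 SD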
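Test system: CHO-K1 cells stably expressing KCNQ1 / Medium: assay buffer / Also added: depolarizing K+/Tl+ stimulus, K2SO4 and Tl2SO4 each 12.5 mM in 5x stock / Incubation: 90 min dye loading and 20 min compound exposure, both at room temperature / Signal: thallium influx via FluxOR fluorescence, kinetic imaging / Evaluation: B score of baseline-normalized fluorescence ratio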
KCNQ1 inh: human KCNQ1 channel inhibition; P51787; CHO-K1 KCNQ1, FluxOR thallium flux fluorescence; hits give high values; B-score at 10 µM; actives 1.3% (n = 310,000);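 active = compounds whose thallium flux B-score, printed positive for inhibition, exceeds three library SD while starting fluorescence stays within three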;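 also: channel opened by potassium depolarization with thallium stimulus after 20 min compound exposure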
KCNK3 inh: human KCNK3 channel inhibition, primary screen. O14649. AID 602410. CHO-KCNK3 thallium flux, FluxOR fluorescence; hits give low values. B-score at 10 µM. actives 0.84% (n = 340,000);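 active = B-score under library mean minus 4 SD, starting fluorescence ratio at most library mean plus 5 SD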;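 also: more negative B-score means stronger inhibition of thallium flux through KCNK3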
KCNK9 inh: blocks the human KCNK9 two-pore domain potassium channel | Q9NPC2 | HEK293 KCNK9, FluxOR thallium flux fluorescence; hits give low values | B-score at 10 µM | actives 1.2% (n = 310,000) | AID 488922;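 active = ratio B-score over 3 SD below the library mean, with starting fluorescence within 5 SD of its mean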;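 also: negative B-score means less thallium flux so channel inhibition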
Kir21 block: inhibitors of mouse Kir2.1 inward-rectifier potassium channel; P35561; HEK293-Kir2.1, FluxOR thallium flux fluorescence; hits give low values; B-score at 10 µM; actives 0.85% (n = 310,000);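 active = fluorescence ratio B-score at or below minus 3 SD of library scores, with starting-brightness B-score within 2 SD, cut at about -4.2 in these data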;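 also: channel flux triggered by added potassium and thallium sulfate stimulus; B-score of peak minus minimum fluorescence over baseline after thallium stimulus; more negative B-score means stronger Kir2.1 block with less thallium influx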
Target sequence (P35561 whole entry, looked up): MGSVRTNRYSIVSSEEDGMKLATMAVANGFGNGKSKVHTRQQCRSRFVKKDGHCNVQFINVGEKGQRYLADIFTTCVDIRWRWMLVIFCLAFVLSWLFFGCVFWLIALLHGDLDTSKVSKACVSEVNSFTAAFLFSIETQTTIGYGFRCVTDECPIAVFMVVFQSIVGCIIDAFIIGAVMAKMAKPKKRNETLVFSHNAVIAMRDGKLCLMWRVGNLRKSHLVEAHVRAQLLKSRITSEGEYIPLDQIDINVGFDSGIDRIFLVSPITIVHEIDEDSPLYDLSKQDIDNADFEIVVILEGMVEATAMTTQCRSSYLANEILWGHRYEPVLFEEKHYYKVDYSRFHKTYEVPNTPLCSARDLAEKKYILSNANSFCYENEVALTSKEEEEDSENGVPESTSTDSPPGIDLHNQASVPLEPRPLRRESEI
KCNK9 inh conf: human KCNK9 inhibitor confirmation; shares compounds with KCNK9 inh; HEK293 KCNK9 cells, FluxOR thallium flux fluorescence; inhibition, % at 10 µM; actives 43% (n = 4,900);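 active = thallium signal inhibited by more than 5 SD of the compound-free buffer control wells, on both duplicate plates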
Kir2-1 spec: selectivity of KCNK9 modulators against mouse Kir2.1 | shares compounds with KCNK9 inh | Kir2.1 cells, FluxOR thallium flux fluorescence | inhibition, % at 10 µM | actives 4% (n = 4,900) | AID 492993;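 active = thallium signal drop more than 5 SD beyond the mean of the no-compound control wells, seen in both duplicate plates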;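 also: signal is fluorescence rise after thallium addition divided by baseline fluorescence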
KCNK9 uninduced: second counter-screen for KCNK9 modulators: effect in non-induced cells. shares compounds with KCNK9 inh. non-induced KCNK9-HEK293, FluxOR thallium flux. inhibition, % at 10 µM. actives 40% (n = 4,900). AID 492997;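 active = thallium signal drop beyond 5 SD of the untreated control mean, on both duplicate plates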
Numbers stand for hits. Most compounds without a hit are left out; they make up all but 3.7% or so of the library.

For CCCc1cc(=O)[nH]c(SCC(=O)NC(=O)NC2CCCC2)n1 the results were KCNK3 inh inactive.
`COc1ccc(C(=O)C2CCCN(C(=O)CCc3scnc3C)C2)c(C)c1` (configuration not stated) gave hERG rescue inactive, KCNQ1 act inactive, KCNQ1 inh inactive, KCNK3 inh inactive, KCNK9 inh inactive, Kir21 block inactive, KCNK9 inh conf inactive, Kir2-1 spec inactive and KCNK9 uninduced inactive.
CCC1SC2=NC(C)=C(C(=O)OCCOC)C(/C=C/c3ccccc3OC)N2C1=O (configuration not stated) was read as hERG rescue inactive, KCNQ1 act inactive, KCNQ1 inh inactive, KCNK3 inh inactive, KCNK9 inh inactive, Kir21 block inactive, KCNK9 inh conf inactive, Kir2-1 spec inactive and KCNK9 uninduced 34%.
For Cc1ccc(F)cc1CNC(=O)C1CCC(=O)N(CCCN2CCCC2=O)C1 (configuration not stated) the results were hERG rescue inactive, KCNQ1 act inactive, KCNQ1 inh inactive, KCNK3 inh inactive, KCNK9 inh inactive and Kir21 block inactive.
`COc1cc(-c2nc(-c3ccccc3)c(-c3cccs3)[nH]2)cc(OC)c1O` gave hERG rescue inactive, KCNQ1 act inactive, KCNQ1 inh inactive, KCNK3 inh inactive, KCNK9 inh -10, Kir21 block inactive, KCNK9 inh conf 51%, Kir2-1 spec inactive and KCNK9 uninduced inactive.
CC(C)Cn1c(SC(C)C(=O)Nc2ccc3c(c2)OCCO3)nc2ccccc2c1=O (configuration not stated) was read as hERG rescue inactive, KCNQ1 act inactive, KCNQ1 inh inactive, KCNK3 inh inactive, KCNK9 inh -8.5, Kir21 block inactive, KCNK9 inh conf inactive, Kir2-1 spec inactive and KCNK9 uninduced inactive.
`O=C(CC(Cc1ccccc1)c1ccco1)NC1CCCCC1` (configuration not stated) gave hERG rescue inactive, KCNQ1 act inactive, KCNQ1 inh inactive, KCNK3 inh inactive, KCNK9 inh inactive and Kir21 block inactive.
Screening CC(C)(C)c1ccc(C(=O)CC(Sc2ccc(Cl)cc2)C(=O)O)cc1 (configuration not stated) returned hERG rescue inactive, KCNQ1 act inactive, KCNQ1 inh inactive, KCNK3 inh inactive, KCNK9 inh inactive, Kir21 block inactive, KCNK9 inh conf inactive, Kir2-1 spec inactive and KCNK9 uninduced inactive.
For O=[N+]([O-])c1cc(S(=O)(=O)C(F)(F)F)ccc1N1CCN(c2ccccc2)CC1 the results were hERG rescue inactive, KCNQ1 act inactive, KCNQ1 inh inactive, KCNK3 inh inactive, KCNK9 inh -8.3, Kir21 block inactive, KCNK9 inh conf inactive, Kir2-1 spec inactive and KCNK9 uninduced 35.0%.
For CCCCN(C)Cc1cc(=O)oc2cc3c(cc12)CCCC3 the results were hERG rescue inactive, KCNQ1 act inactive, KCNQ1 inh inactive, KCNK3 inh inactive, KCNK9 inh inactive, Kir21 block inactive, KCNK9 inh conf inactive, Kir2-1 spec inactive and KCNK9 uninduced inactive.
Cc1cccc(-c2ncc(CN3CCN(CC(C)C)C(CCO)C3)cn2)c1 (configuration not stated) was read as hERG rescue inactive, KCNQ1 act inactive, KCNQ1 inh inactive, KCNK3 inh inactive, KCNK9 inh inactive, Kir21 block inactive, KCNK9 inh conf inactive, Kir2-1 spec inactive and KCNK9 uninduced inactive.
Screening O=C(NCCC1=CCCCC1)NC12CC3CC(CC(C3)C1)C2 returned hERG rescue inactive, KCNQ1 act inactive, KCNQ1 inh 6, KCNK3 inh inactive, KCNK9 inh inactive, Kir21 block inactive, KCNK9 inh conf inactive, Kir2-1 spec inactive and KCNK9 uninduced inactive.
Screening Cn1c(SCC(=O)NCCc2ccccc2)nnc1C1CCCCC1 returned hERG rescue inactive, KCNQ1 act inactive, KCNQ1 inh inactive, KCNK3 inh inactive, KCNK9 inh inactive and Kir21 block inactive.
For COc1cccc(OC)c1CN1CCCC(C(=O)c2ccccc2SC)C1 (configuration not stated) the results were hERG rescue inactive, KCNQ1 act inactive, KCNQ1 inh inactive, KCNK3 inh inactive, KCNK9 inh inactive, Kir21 block inactive, KCNK9 inh conf inactive, Kir2-1 spec inactive and KCNK9 uninduced inactive.

Screening results: PubChem, Johns Hopkins Ion Channel Center
